# Screens (PubChem BioAssay)
# Compounds with a hit are over-represented: about 4.7% of the library has one in this group of screens.
# VIM-2 inhibitor: VIM-2 metallo-beta-lactamase inhibitors, primary screen, biochemical, epi-absorbance readout, Pseudomonas aeruginosa enzyme; AID 1527, 2009; inhibition, % at 5.6 µM; purified VIM-2, nitrocefin hydrolysis, epi-absorbance fluorescence; hit rate 0.89% among 290,000;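 active = inhibition above the mean of all tested compounds plus 3 SD, cutoff set per screening run, cut at about 7.5% in these data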;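 also: red hydrolysis product quenches plate fluorescence so inhibitors raise well fluorescence; 0% = enzyme with DMSO and 100% = DMSO without enzyme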
# aSyn 5UTR inh: MLPCN primary screen, SNCA 5' untranslated region | hit rate 0.82% among 300,000 | AID 1813, 2009 | inhibition, % (tested at 7.5 µM) | alpha-synuclein 5'UTR reporter, inhibitor activity; in the data active = inhibition above about 60%; inconclusive = no clear call, values can overlap the other calls;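 also: H4 neuroglioblastoma cells stably carrying SNCA 5'UTR luciferase fusion; 0% = DMSO wells and 100% = positive control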
# Mdm2 MdmX PPI: inhibitors of human Mdm2-MdmX association, primary screen, cell-based, luminescence, split luciferase, SaOS-2, uHTS | SaOS-2 split-luciferase Mdm2/MdmX complementation | Protein Mdm4 (Homo sapiens) + E3 ubiquitin-protein ligase Mdm2 (Homo sapiens), … | inhibition, % at 8 µM | hit rate 3% among 330,000;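 active = inhibition of at least 50% at 8 µM in the primary screen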
# Target sequence (O15151 whole entry, looked up): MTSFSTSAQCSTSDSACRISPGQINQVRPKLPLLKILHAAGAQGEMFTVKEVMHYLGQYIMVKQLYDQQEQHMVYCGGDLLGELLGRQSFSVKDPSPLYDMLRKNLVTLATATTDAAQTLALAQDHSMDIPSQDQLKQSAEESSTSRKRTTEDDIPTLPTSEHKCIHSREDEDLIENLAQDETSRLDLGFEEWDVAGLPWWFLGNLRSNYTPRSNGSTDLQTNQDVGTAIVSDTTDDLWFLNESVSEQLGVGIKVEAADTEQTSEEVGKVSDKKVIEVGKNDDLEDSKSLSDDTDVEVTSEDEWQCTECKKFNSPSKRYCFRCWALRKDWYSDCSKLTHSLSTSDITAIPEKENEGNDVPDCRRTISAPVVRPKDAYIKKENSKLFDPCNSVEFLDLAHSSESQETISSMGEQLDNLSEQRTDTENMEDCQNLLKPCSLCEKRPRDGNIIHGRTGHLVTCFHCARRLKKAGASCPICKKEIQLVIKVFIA
# Target sequence (Q00987 whole entry, looked up): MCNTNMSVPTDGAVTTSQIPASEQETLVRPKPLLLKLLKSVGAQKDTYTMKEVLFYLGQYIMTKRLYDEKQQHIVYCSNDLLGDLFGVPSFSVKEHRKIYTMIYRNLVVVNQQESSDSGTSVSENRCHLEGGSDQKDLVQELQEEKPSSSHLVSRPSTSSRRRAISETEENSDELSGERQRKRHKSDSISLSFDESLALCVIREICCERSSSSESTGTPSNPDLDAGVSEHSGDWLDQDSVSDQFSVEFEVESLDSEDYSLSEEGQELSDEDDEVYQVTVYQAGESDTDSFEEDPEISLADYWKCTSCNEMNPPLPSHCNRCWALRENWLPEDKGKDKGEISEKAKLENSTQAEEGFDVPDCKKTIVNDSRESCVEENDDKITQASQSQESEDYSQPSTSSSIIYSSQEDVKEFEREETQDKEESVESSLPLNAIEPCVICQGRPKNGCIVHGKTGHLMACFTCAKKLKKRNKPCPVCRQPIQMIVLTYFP
# IMP-1 inh: IMP-1 metallo-beta-lactamase inhibitors, primary screen, biochemical, epi-absorbance readout, Pseudomonas aeruginosa enzyme | AID 1556, 2009 | metallo-beta-lactamase IMP-1 (Pseudomonas aeruginosa) | inhibition, % at 5.6 µM | purified IMP-1, nitrocefin hydrolysis, epi-absorbance fluorescence | hit rate 0.45% among 290,000;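 active = inhibition above the mean plus 3 SD of all compounds in the same screening run, cut at about 4.5% in these data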;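 also: 0% = IMP-1 with DMSO and 100% = DMSO wells lacking enzyme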
#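 assay system = purified recombinant IMP-1 metallo-beta-lactamase enzyme | schedule = 15 min preincubation plus 25 min reaction at 25 °C | signal = Epi-absorbance fluorescence, 480 nm excitation, 530 nm emission | read-out basis = percent inhibition from optical density relative to buffer-blank wells | controls = IMP-1 with DMSO as 0%, enzyme-free DMSO as 100%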
# 697 NFkB inh: inhibitors of PMA/ionomycin-induced NF-kB reporter, 697 cells, primary screen, B-cell NF-kB inhibitor project, cell-based, luminescence, uHTS | inhibition, % at 4 µM | AID 435022, 2010 | 697 B-cell NF-kB luciferase reporter, 16 h | hit rate 0.33% among 330,000; in the data active = inhibition above about 35%
# Jurkat NFkB inh: inhibitors of induced NF-kB luciferase reporter, primary screen, TCR NF-kB activation inhibitor project, cell-based, luminescence, uHTS. Jurkat, PMA/ionomycin-induced NF-kB luciferase reporter. hit rate 0.53% among 330,000. inhibition, % at 4 µM; in the data active = inhibition above about 50%
# Mdm2-MdmX conf: Mdm2-MdmX complex disruptors, retested hits, confirmation, luminescence, single concentration | shares compounds with Mdm2 MdmX PPI | Mdm2-MdmX binding, luminescent assay | inhibition, % at 8 µM | hit rate 55% among 10,000; in the data active = inhibition above about 40%
# Full FLuc ctr: full-length luciferase signal inhibition, confirmation, counter-screen for Mdm2/MdmX interaction inhibitor project, cell-based, single concentration, SaOS-2; shares compounds with Mdm2 MdmX PPI; hit rate 77% among 6,200; SaOS-2 full-length luciferase counterscreen, luminescence; inhibition, % at 8 µM;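 active = mean inhibition at 8 µM reaching about 37%, which flags the compound as non-specific, limit read from the data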;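 also: p53-null SaOS-2 cells with luciferase driven by a doxycycline-inducible promoter; compound on cells about two nights before reading with doxycycline added after day one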
# Numbers without * were called inactive; ? = inconclusive; · = no result shown.
SMILES,VIM-2 inhibitor,aSyn 5UTR inh,Mdm2 MdmX PPI,IMP-1 inh,697 NFkB inh,Jurkat NFkB inh,Mdm2-MdmX conf,Full FLuc ctr
COCC(=O)N/N=C\c1cccc(OC)c1OC/C=C/c1ccccc1,-5,-5,55*,-2,5,8,38,·
CCOc1ccc(-c2nc(N)ncc2Oc2cccc(OC)c2)c(O)c1,0,60,66*,-2,-26,15,42*,62*
CCC(C)c1ccc(NC(=O)C2=CC=CN3CCS(=O)(=O)N=C23)cc1 (configuration not stated),·,·,-3,·,-30,-20,·,·
COc1ccccc1-n1c(=S)sc2c(=O)n(Cc3ccco3)c(SC)nc21,-2,33,5,0,-27,4,·,·
CN(C)C1=NC[C@H](Cc2ccccc2)N1CC1CCC(C(C)(C)C)CC1 (some centres not stated),-2,-28,37,0,12,12,·,·
COc1ccccc1-n1cc([C@@H]2C[C@H]3CN(c4ccccc4)C(=O)[C@]34CCCN24)cn1,-2,-362,77*,-3,17,-4,20,·
CCCCC(=O)Nc1ccc(C(=O)NNC(=O)CCc2ccccc2)cc1,-1,-3,-27,-1,14,-33,·,·
COc1ccc2cc(-c3cccnc3)ncc2c1,·,·,-56,·,-99,-129,·,·
Oc1cccc2ccc(Nc3ccccn3)nc12,-3,98*,72*,-9,-29,25,100*,52*
Cn1c(N)c(C(=O)COC(=O)c2cc(-c3ccccc3)nc3ccccc23)c(=O)n(C)c1=O,·,4,66*,·,-31,5,29,60*
COCCNC(=O)c1ccc2c3n(nc2c1)-c1ccccc1CO3,·,-108,-78,·,-133,-87,·,·
CCc1ccc(/C=C2\SC(=S)N(CCCC(=O)Nc3ccccc3C(=O)O)C2=O)cc1,-2,38,17,-1,6,7,·,·
CCOC(=O)c1cc(C(=O)c2cc(Br)ccc2O)coc1=N,0,10,22,-4,10,22,·,·
COc1ccc(-c2cc(C)no2)cc1S(=O)(=O)N(C)c1cccc(C)c1,2,15,9,1,-20,-3,·,·
Cc1ccc(S(=O)c2snnc2C)cc1 (configuration not stated),-1,-66,-7,-3,-2,4,·,·
COc1ccc(NC(=O)C2=C(C)Nc3nc(CCCO)nn3C2c2ccc(OC)c(OC)c2)cc1 (configuration not stated),-3,-22,17,-2,-24,-14,·,·
CCCc1cc(NCc2ccccn2)n2nc(C)c(-c3ccccc3)c2n1,-4,-8,37,-4,-7,-18,·,·
CCCCC(=O)Nc1ccc(C(=O)NNC(=O)c2ccc(C)c(Br)c2)cc1,1,2,65*,0,13,10,31,43*
COc1ccc(C(NC(=O)c2c(F)c(F)c(F)c(F)c2F)c2ccccc2)cc1 (configuration not stated),-3,21,77*,-3,14,7,-1,·
O=C(Nc1cccc(Cl)c1)Nc1nnc(CSCCOc2ccc(Cl)cc2)s1,0,31,99*,1,-31,12,90*,23
CN1CCC(=C2c3ccccc3CCc3sccc32)CC1,-1,-28,60*,0,5,-1,26,·
CN1C2CCC1CC(NC(=O)CSCc1ccc(Cl)cc1Cl)C2 (configuration not stated),-1,9,4,-2,-5,-18,·,·
CC(OC(=O)Cc1ccccc1F)C(=O)Nc1ccc(Cl)cn1 (configuration not stated),·,·,2,·,5,12,·,·
Cc1ccc(Cl)cc1Nc1nc(-c2sc(NC(=O)c3ccco3)nc2C)cs1,-4,8,81*,-2,-49,16,32,·
COc1ccccc1OCC(O)Cn1c(=N)n(CCN2CCCCC2)c2ccccc21 (configuration not stated),-1,-11,56*,-4,-27,8,46*,74*
SMILES,VIM-2 inhibitor,aSyn 5UTR inh,Mdm2 MdmX PPI,IMP-1 inh,697 NFkB inh,Jurkat NFkB inh,Mdm2-MdmX conf,Full FLuc ctr
CC(Oc1cccc(Br)c1)C(=O)NNC(=O)c1ccccn1 (configuration not stated),·,·,72*,·,-19,13,61*,36
COc1ccc(CNCCC(c2ccc(F)cc2)c2ccc(OC)cc2)cc1 (configuration not stated),-3,9,66*,0,6,-2,43*,82*
CCOC(=O)C1(Cc2ccccc2)C(=O)N(CCCN(C)C)c2ccccc21 (configuration not stated),·,-18,-6,·,0,-13,·,·
Cc1ccc(-c2cc(C(F)F)n3ncc(C(=O)Nc4c(C)nn(Cc5c(Cl)cccc5Cl)c4C)c3n2)cc1,-4,-26,80*,-3,-59,-2,-9,·
COC(=O)c1ccc(Sc2nnnn2-c2ccccc2)c([N+](=O)[O-])c1,1,-49,68*,0,21,27,49*,23
c1ccc(-c2cc(NCCN3CCCCC3)c3ccccc3n2)cc1,0,-34,57*,-4,2,-18,46*,51*
N#C/C(=C\c1ccc(-c2ccc(F)cc2)o1)C(=O)Nc1nc(-c2cccs2)cs1,0,-30,71*,3,-2,15,21,·
Oc1c(C(Nc2ccccn2)c2ccccn2)ccc2cccnc12 (configuration not stated),-1,54,53*,-4,-16,24,71*,45*
O=C(Nc1ccc(F)cc1)Nc1nnc(-c2ccncc2)s1,-3,-7,69*,-3,-53,-5,32,·
Cc1ccc(-n2nc3c(c2NC(=O)c2c(F)cccc2Cl)CS(=O)(=O)C3)cc1C,0,-10,8,-1,-9,11,·,·
CCS(=O)(=O)N1CCC(C(=O)Nc2cc(C)ccc2O)CC1,-2,-2,-6,-1,-13,-14,·,·
COC(=O)[C@]1(Cc2ccccc2)N[C@H](CN(C)C(=O)Nc2ccc(C(F)(F)F)cc2)[C@@H]2C(=O)N(Cc3ccccc3)C(=O)[C@@H]21,·,·,70*,·,9,-5,43*,65*
COc1ccc(CN(C)C(=O)c2cc(-c3ccc(OC)c(OC)c3)nc3ccccc23)c(OC)c1,-3,15,57*,-3,4,-22,46*,101*
Cc1cc2cccc(C)c2nc1SCC(=O)NNC(=O)c1ccco1,-2,4,-13,-2,0,-2,·,·
O=C(CN1CCN(c2ccccn2)CC1)Nc1ccc(F)cc1F,-2,-30,-9,-4,-13,-36,·,·
CCc1nnc(NC(=O)CCS(=O)(=O)c2ccccc2)s1,-1,-14,51*,-3,-8,4,24,·
